Assay results taken from ChEMBL document CHEMBL4513216, “Probing the Open Global Health Chemical Diversity Library for Multistage-Active Starting Points for Next-Generation Antimalarials” (ACS Infect Dis, 2020).

Assay: Toxicity liver stage against HepG2, at 10uM
Assay type: cell-based
Set-up: test concentration 10 uM, cell line HepG2-A16-CD81EGFP
Conditions: human, HepG2-A16-CD81EGFP cells; read-out: INHIBITION
Procedure, shortened: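 Uninfected HepG2-A16-CD81EGFP cells, 3 × 10^3 per well, 1536-well, plated on prespotted compound at 10 μM final, parasite-free screening media added to match infected plates; puromycin 10 μM positive, DMSO 0.5% negative; run in parallel with 48 h PbLuc assay at 37 °C, 5% CO2; viability by CellTiter-Glo luminescence, normalized to controls.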

Compound	cytotoxicity at 10 µM [%]
CCCC(O)CN1CC(C)(C)CN(C(=O)CCc2ccccc2)CC1=O (stereo unspecified)	-15.4
CSCC[C@H](NC(=O)N1CCC(Cc2ccccc2)CC1)C(=O)O	-1.55
O=C1CC(c2cccnc2)c2c(c(C(=O)O)cn2-c2ccc(Cl)cc2)N1 (stereo unspecified)	-0.462
COC(=O)CNC(=O)c1sccc1N(C)S(=O)(=O)c1ccc(Cl)cc1	-15.4
O=C(c1ccccc1F)N1CC(c2nc(-c3ccc[nH]c3=O)no2)C1	2.21
O=C(c1ccco1)N1CCC(CSCc2ccco2)CC1	-6.49
CN(C)C(=O)Cc1ccc(NC(=O)c2cn(C)nn2)cc1	-5.27
C[C@H]1C[C@@H]2CCN(Cc3nccs3)C[C@H]2O1	-3
CCN1CC[C@]2(CN(C(=O)C3CCOCC3)C[C@H]2c2ccccc2)C1=O	8.58
O=S(=O)(C1CC1)N1CCn2c(Cn3cncn3)cnc2C1	12.2
COCCN1C(=O)C2(CCC(C(=O)Nc3ccc(F)cc3)CC2)N=C1C (stereo unspecified)	9.7
c1ccc(CNCC2Cn3nncc3CO2)nc1 (stereo unspecified)	4.93
CCOCC1CC2(CCN(C(=O)C3CC=CC3)CC2)CO1 (stereo unspecified)	1.5
CN(C)c1nc(N2CCCC2)nc2c1CCN(C(=O)c1ccoc1)CC2	14.9
CC(=O)N1CC[C@H]2C(=O)N(c3ccsc3)CCO[C@H]2C1	4.47
COCCC1COC2(CCN(C(C)=O)CC2)C1 (stereo unspecified)	8.19
O=C(NCc1ccccc1)c1nn(C2CCS(=O)(=O)C2)c2c1CCCC2 (stereo unspecified)	5.92
CC(C)OCCCNC(=O)c1c(-n2cnnn2)sc2c1CCCC2	11.9
O=C(CCO)N1CCOC2(CCCN(C(=O)c3ccco3)C2)C1 (stereo unspecified)	-11.7
Cc1nc(N2CCCC2)ncc1-c1cc(O)nc(N2CCN(C)CC2)n1	2.6
CNc1cccc(CC2COCCN(C(=O)c3cccnc3)C2)n1 (stereo unspecified)	-1.99

Compound	cytotoxicity at 10 µM [%]
c1cncc(CN2CCC(c3ccnc4nccn34)C2)c1 (stereo unspecified)	5.78
COCC(=O)N1CCC(c2cc3nc(C)cc(C(F)(F)F)n3n2)CC1	4.49
CC(C)N1C(=O)CO[C@H]2CCN(C(=O)c3ccc4c(c3)CCC4)CC[C@@H]21	3.79
CC(C)CN1CCCC(c2nc(O)c3cc(F)ccc3n2)C1 (stereo unspecified)	10.3
CN(Cc1nnc(C2CC2)o1)Cc1ccccc1N1CCOCC1	-7.83
CCn1cc(S(=O)(=O)Nc2cccnc2-n2cccn2)nc1C	3.21
CN1CCC(NC(=O)c2cc(Br)cc(Cl)c2O)C1=O (stereo unspecified)	-5.79
Oc1ccc(Br)c(CNc2cccc(-c3nnc[nH]3)c2)c1	-38.9
CS(=O)(=O)N1CCCC(C(=O)N2CCOc3ccccc32)C1 (stereo unspecified)	0.421
CC(C)(O)CN1CCN(C(=O)c2cccn2Cc2ccccc2)CC1	-3.88
Cc1ccc(CNC(CN2CCN(C)CC2)c2ccccc2)cc1C (stereo unspecified)	-7.49
CCc1ncc2c(n1)CN(Cc1ncc(C(C)(C)C)o1)CC2	-15.9
CCN(CC)C(=O)Nc1cccc(Oc2ccccn2)c1	8.12
COCCOCC(=O)Nc1ccccc1F	14.7
CCc1nnc2n1CCN(Cc1noc(-c3cccc(C)c3)n1)C2	12
CC(C)Cc1nc(CSC2CCCN(c3cnn(C)c3)C2=O)no1 (stereo unspecified)	17.7
CN(C)CCn1ccc2cc(NC(=O)NCc3ccon3)ccc21	-2.51
N#Cc1ccc(CNc2ncc(C#N)cc2Cl)cc1	17.7
Cc1ccc(S(=O)(=O)NC(=O)C2(c3ccc(F)cc3)CCC2)c(C)c1	-1.09
O=C(CN(CC(O)c1ccc(F)cc1)C1CC1)Nc1cccnc1 (stereo unspecified)	-4.19
Cc1cc(N2CCc3c(ncn3C)C2)n2nc(C(F)(F)F)nc2n1	4.11

Compound	cytotoxicity at 10 µM [%]
CCS(=O)(=O)NC(CCSC)C(=O)Nc1ccccc1C (stereo unspecified)	1.06
Cc1ccc(NC(=O)CNc2cccc3c2CCCC3)c(Br)c1	14.8
Cc1cc(C(N)=O)ccc1NC(=O)c1nc(N2CCCC2)ncc1Cl	-8.94
Cc1ccc(-n2nnc(CC(=O)N3CCOCC3)c2C)cc1	-12.9
CC(C)n1cccc1C(=O)N1CC[C@@H](NC(=O)c2ccccn2)[C@H](O)C1	2.35
N#Cc1ccccc1C(=O)N1C[C@@H](CN2CCCCC2)[C@@H](CO)C1	-0.165
Cn1cc(CN(C(=O)C2COc3ccccc3C2)C2CC2)cn1 (stereo unspecified)	1.81
COCCC1(C(=O)O)CCCN(c2cc(C)c3ccccc3n2)C1 (stereo unspecified)	-38.7
Cc1ccc(CN2CCN(c3ncnc4[nH]cnc34)CC2CCO)cc1 (stereo unspecified)	28
CC(C)c1nccc(C2(c3ccccc3Cl)CCNCC2)n1	1.93
CCC(Nc1cccc(OC)c1)C(=O)N(CCOC)Cc1cnn(C)c1 (stereo unspecified)	-1.28
CN(Cc1cc2n(n1)CCCNC2)Cc1ccno1	2.57
O=C(c1ccc(S(=O)(=O)NC2CCC2)cc1)N1CC[C@H]2CNC[C@H]21	-13.5
CN(CCc1ccccc1)c1cnn(CC(=O)N2CCOCC2)c(=O)c1	1.77
CN1CCCNC(=O)C12CCN(C(=O)c1ccc3[nH]cnc3c1)CC2	-1.16
C=C(C)COc1ccccc1NC(=O)NC1CCOCC1	4.67
COCC(=O)N1CCC(c2nccn2CC2CC2)CC1	-14.6
Cc1cc(C)c2nc(CN3CC[C@@H](O)C3)cc(O)c2c1	-6.23
Cc1ccc2c(ccn2CCC(=O)O)c1	-3.69
NC(=O)c1cccc(OCC(=O)NS(=O)(=O)c2ccc3c(c2)CCC3)c1	-6.22
Cc1noc(C)c1CNC(=O)N1CCC(Cc2cnn(C)c2)C1 (stereo unspecified)	-8.66

Compound	cytotoxicity at 10 µM [%]
COc1c(C2CCCN2Cc2csc(C(C)C)n2)c(C)nn1C (stereo unspecified)	-1.53
Cc1nc(CN2CCCN(CCOc3cccc(C#N)c3)CC2)no1	-5.85
CC(C)c1noc(C(C)N2CCN(CCO)CC2)n1 (stereo unspecified)	-2.26
O=C1NCc2ccc(NC(=O)C3CCCN3c3nccs3)cc21 (stereo unspecified)	-6.02
Cc1cc(C)c(CNC(=O)C2CCCN(c3cnccn3)C2)c(=O)[nH]1 (stereo unspecified)	-13.7
CN(Cc1ccc(F)cc1)C(=O)CN1CCOC(Cn2cncn2)C1 (stereo unspecified)	-4.07
CC(C)(C)n1ncc2c1CCCC2NCc1cccc2c1OCO2 (stereo unspecified)	3.37
CCN1CCN(CC(C)(O)c2cccc(C(F)(F)F)c2)CC1 (stereo unspecified)	-11.4
Cn1ccc(CN2CCC(CCc3ccc(O)cc3)CC2)cc1=O	1.2
Cc1noc(CN2Cc3ccccc3CC2c2nnc(C)o2)n1 (stereo unspecified)	-4.62
Cc1cccc(N2CCCC3(C2)CN(S(=O)(=O)C2CC2)CCO3)c1 (stereo unspecified)	11
COCCN(C)C[C@@H]1CCC[C@@H]2CN(Cc3ccc(OC)nc3)C[C@@H]21	8.13
Cn1nccc1-c1ncc2c(c1C(=O)O)CCN(Cc1ccncc1)C2	6.1
Cn1cc(CN2CCC3(CC2)C(=O)Nc2ccccc23)cn1	0.134
COCC(=O)N1CCCn2c(CN3CCCCC3)nnc2C1	-15.8
CCOCc1cnc2n1CCN(Cc1scnc1C)C2C (stereo unspecified)	8.85
CCN1C(=O)[C@H]2CN(CC(C)C)C[C@H]2C12CCN(S(C)(=O)=O)CC2	10.3
c1ccc(CN2CCOC3(COCCN(c4ncccn4)C3)C2)nc1 (stereo unspecified)	8.28
